Data on two compounds can be found in ChEMBL document CHEMBL1132476, “Design and synthesis of novel alpha(1)(a) adrenoceptor-selective antagonists. 1. Structure-activity relationship in dihydropyrimidinones” (J Med Chem, 1999).

For orientation: Ki means the equilibrium dissociation constant of an inhibitor or competing ligand from its target. A high value points to lower affinity.

Series [1] is filed under the species Rattus norvegicus. Nature of the series: (§1) Duration of action in rat. The format is ADME, organism-based. The settings on record: in vivo. The gist of the method:
(§2)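 Anesthetized (urethane) male Sprague-Dawley rats (300–400 g), kept at 37 °C rectal temperature. Anterior prostate attached to a force transducer at 2 g resting tension. Pretreatment: atropine and propranolol (1 mg/kg each). Contractions were evoked by agonist (phenylephrine 10 μg/kg or (R)-A-61603 30 ng/kg), given 5 min after antagonist and then every 30 min for up to 4 h.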

For a further series, the species on record is Homo sapiens. Briefly: Antagonism against phenylephrine induced contractions in isolated prostate tissue of human. The settings on record: Prostate gland. The format is functional.
Series [2] is filed under the species Canis familiaris. Nature of the series: Potency to inhibit phenylephrine stimulated diastolic blood pressure in dog. The series is classed as functional, Canis lupus familiaris, Artery. The method in brief:
(§3)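 Male mongrel dogs (9–14 kg), pentobarbital-anesthetized (35 mg/kg iv plus 4–5 mg/kg/h infusion), ventilated, with femoral catheters. Control iv bolus phenylephrine dose–response curves for intraurethral and diastolic pressure, repeated after successive iv antagonist doses (30, 100, 300). Kb by Arunlakshana–Schild analysis.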

The species entered for series [3] is Canis familiaris. Briefly: Antagonism against phenylephrine induced contractions in isolated prostate tissue of dog. The format is functional, Canis lupus familiaris, Prostate gland. The gist of the method:
(§4)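 Isolated prostate strips (rat or dog) contracted with phenylephrine as agonist. Antagonist potency is expressed as Kb, derived from the shift in the agonist response by a previously published method.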

Series [4] is filed under the species Rattus norvegicus. Nature of the series: Dose required to produce 50% inhibition of phenylephrine induced diastolic blood pressure in rat. The format is functional, Artery.
Series [5] concerns the target T1, Adrenergic receptor alpha-1 (Rattus norvegicus, UniProt P15823+P23944+P43140).
T1 sequence (P15823 whole entry): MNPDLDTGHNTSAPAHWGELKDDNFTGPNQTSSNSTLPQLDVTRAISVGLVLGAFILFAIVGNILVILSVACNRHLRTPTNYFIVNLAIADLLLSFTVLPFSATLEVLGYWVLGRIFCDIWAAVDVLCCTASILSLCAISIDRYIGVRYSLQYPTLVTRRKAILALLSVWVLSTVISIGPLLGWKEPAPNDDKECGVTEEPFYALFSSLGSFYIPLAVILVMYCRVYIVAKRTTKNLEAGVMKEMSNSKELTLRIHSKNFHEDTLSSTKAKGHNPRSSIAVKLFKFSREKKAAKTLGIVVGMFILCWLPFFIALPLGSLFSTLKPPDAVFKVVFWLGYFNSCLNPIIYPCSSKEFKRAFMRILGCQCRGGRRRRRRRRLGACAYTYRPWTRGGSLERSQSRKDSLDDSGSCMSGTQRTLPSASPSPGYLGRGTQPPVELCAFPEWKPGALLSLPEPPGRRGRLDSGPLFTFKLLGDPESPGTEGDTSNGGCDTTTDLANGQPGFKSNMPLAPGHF
T1 sequence (P23944 whole entry): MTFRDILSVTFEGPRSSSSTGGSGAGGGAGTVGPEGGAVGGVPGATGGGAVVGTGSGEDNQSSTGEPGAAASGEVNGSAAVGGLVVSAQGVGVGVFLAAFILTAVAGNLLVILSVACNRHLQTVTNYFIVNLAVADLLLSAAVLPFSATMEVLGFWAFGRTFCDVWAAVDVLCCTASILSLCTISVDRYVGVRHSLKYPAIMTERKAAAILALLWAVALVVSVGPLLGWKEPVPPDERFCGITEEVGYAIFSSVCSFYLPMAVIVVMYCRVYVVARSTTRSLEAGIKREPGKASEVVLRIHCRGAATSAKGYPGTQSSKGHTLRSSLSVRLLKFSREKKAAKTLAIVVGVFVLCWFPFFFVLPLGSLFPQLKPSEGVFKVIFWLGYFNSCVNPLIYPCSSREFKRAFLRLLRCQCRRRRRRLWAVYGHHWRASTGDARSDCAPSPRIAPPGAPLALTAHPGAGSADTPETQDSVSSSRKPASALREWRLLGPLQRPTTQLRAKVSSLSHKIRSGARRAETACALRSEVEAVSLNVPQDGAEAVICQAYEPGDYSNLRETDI
T1 sequence (P43140 whole entry): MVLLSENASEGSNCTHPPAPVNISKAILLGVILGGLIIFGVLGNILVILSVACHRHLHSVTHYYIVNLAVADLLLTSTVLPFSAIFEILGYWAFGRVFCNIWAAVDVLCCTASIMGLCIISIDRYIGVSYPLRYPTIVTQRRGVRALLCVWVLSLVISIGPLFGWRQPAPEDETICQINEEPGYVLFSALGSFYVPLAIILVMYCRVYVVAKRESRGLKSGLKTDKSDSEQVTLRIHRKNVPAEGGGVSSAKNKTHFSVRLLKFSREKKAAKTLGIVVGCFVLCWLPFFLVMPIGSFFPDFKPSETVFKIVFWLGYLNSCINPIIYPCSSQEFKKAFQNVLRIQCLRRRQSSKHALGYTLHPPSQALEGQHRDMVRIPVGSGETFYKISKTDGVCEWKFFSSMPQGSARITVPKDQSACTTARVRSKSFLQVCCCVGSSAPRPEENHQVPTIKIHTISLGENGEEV
Briefly: In vitro binding affinity against Alpha-1A adrenergic receptor in isolated prostate tissue of rat. The format is tissue-based, Prostate gland.

The species entered for series [6] is Rattus norvegicus. Nature of the series: Dose required to produce 50% inhibition of phenylephrine induced contractile response in situ rat prostate. The format is functional, Prostate gland. The method in brief:
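Male Sprague-Dawley rats (300–400 g), urethane-anesthetized, held at 37 °C rectal, pretreated with atropine and propranolol (1 mg/kg each). Anterior prostate on a force transducer at 2 g resting tension; phenylephrine challenge 10 μg/kg. For AD50, rising noncumulative antagonist doses were given every 20 min, with agonist 5 min after each. For duration, agonist was given 5 min after antagonist, then every 30 min for up to 4 h.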

Series [7] has as its target Adrenergic receptor alpha-1 (Rattus norvegicus) (UniProt P15823+P23944+P43140). Nature of the series: Antagonistic activity against Alpha-1 adrenergic receptor in rat prostate tissue using A61603 as agonist. The series is classed as functional, tissue-based. To be noted: Prostate gland.
For series [8], the species on record is Rattus norvegicus. Briefly: Antagonistic activity against norepinephrine induced contractions in rat vas deferens. The series is classed as functional.
The species entered for series [9] is Rattus norvegicus. Briefly: Antagonism against phenylephrine induced contractions in isolated prostate tissue of rat. The series is classed as functional, Prostate gland. The method in brief:
as §4

The species entered for series [10] is Canis familiaris. Nature of the series: Potency to inhibit phenylephrine stimulated intraurethral pressure in dog. The format is functional, Canis lupus familiaris, Urethra. The gist of the method: as §3
For series [11], the species on record is Rattus norvegicus. Briefly: Antagonistic activity against norepinephrine induced contractions in rat aorta. The format is functional.
Series [12] is filed under the species Canis familiaris. Nature of the series: Potency to inhibi phenylephrine stimulated diastolic blood pressure in dog. The format is functional, Canis lupus familiaris, Artery. The gist of the method: as §3
The species entered for series [13] is Rattus norvegicus. Described as §1. The series is classed as functional. The method in brief: as §2

`CCC1=C(C(N)=O)C(c2ccc(F)c(F)c2)N(C(=O)NCCCN2CCC(C(=O)OC)(c3ccccc3)CC2)C(=O)N1` (stereo not drawn) registered a Duration of action in the series listed under Rattus norvegicus [1] of over 4 h. In addition, the Kb in the series listed under Homo sapiens came to 0.39 nM; in the series listed under Canis familiaris [2], 187 µg/kg; in the series filed under Canis familiaris [3] it was 3.7 nM; in series [7] it was 0.3 nM; in the series filed under Rattus norvegicus [8], 2.5 nM; in the series listed under Rattus norvegicus [9], 1 nM. Besides, the Kb was 4.2 µg/kg in the series filed under Canis familiaris [10] and over 1000 nM in the series filed under Rattus norvegicus [11]. Moreover, the values for the AD50 in the series listed under Rattus norvegicus [4] and in the series filed under Rattus norvegicus [6] were over 3 mg/kg and 0.02 mg/kg, respectively. This compound also displayed a Ki in series [5] of 0.27 nM.

Regarding `COc1cc2nc(N3CCN(C(=O)C4CCCO4)CC3)nc(N)c2cc1OC` (stereo not drawn) [TERAZOSIN], the AD50 amounted to 0.065 mg/kg in the series filed under Rattus norvegicus [4] and 0.052 mg/kg in the series listed under Rattus norvegicus [6]. Moreover, the Kb in the series listed under Canis familiaris [12] amounted to 15.7 µg/kg; in the series filed under Canis familiaris [10], 16.4 µg/kg; in the series listed under Rattus norvegicus [11], 19 nM. Further, the Duration of action in the series filed under Rattus norvegicus [13] was over 4 h.
